# From ChEMBL document CHEMBL1165982, “Induction of G(2)/M phase arrest and apoptosis by oridonin in human laryngeal carcinoma cells” (J Nat Prod, 2010)
# Active and inactive are the calls of the source. The calls are words filed in the database; no cut-off is given here.
# Tests used:
# HEp-2 [1] = test: Cytotoxicity against human Hep2 cells after 24 hrs by MTT assay; assay type: functional, cell-based; settings: HEp-2, 24 h
# In short: (§1)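 Cells seeded at 1.2 × 10^4 per well in 96-well plates, grown 24 h, then treated over 10.7–81 µM for 6, 12, 24, 36 or 48 h. Viability read by MTT. DMSO kept below 0.05%. IC50 taken at 24 h.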
# HEp-2 [2] = test: Cytotoxicity against human Hep2 cells at 36 uM after 24 hrs by MTT assay; assay type: functional; in short: as §1
# HEp-2 [3] = test: Induction of apoptosis in human Hep2 cells assessed as accumulation in subG1 phase using PI staining by flow cytometeric analysis; assay type: functional
# In short: (§2)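 ATCC HEp-2 in RPMI-1640 with 10% FBS at 37 °C, 5% CO2, exposed to 36 µM for 0, 6, 12 or 24 h. 1 × 10^6 cells were fixed in 70% ethanol at 4 °C for at least 12 h, then stained on ice in the dark for 30 min with 50 µg/mL PI plus 1 mg/mL RNase A. Read by flow cytometry, ≥10 000 cells per sample. SubG1 counted as the apoptotic fraction. n = 3.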
# HEp-2 [4] = test: Induction of apoptosis in human Hep2 cells assessed as morphological changes at 36 uM after 24 hrs by microscopy; assay type: functional, cell-based
# HEp-2 [5] = test: Cell cycle arrest in human Hep2 cells assessed as accumulation at G2/M phase at 36 uM after 6 hrs using propidium iodide staining by flow cytometry; assay type: functional; in short: as §2
# HEp-2 [6] = test: Cell cycle arrest in human Hep2 cells assessed as accumulation at G2/M phase at 36 uM after 12 hrs using propidium iodide staining by flow cytometry; assay type: functional; in short: as §2
# HEp-2 [7] = test: Cell cycle arrest in human Hep2 cells assessed as accumulation at G2/M phase at 36 uM after 24 hrs using propidium iodide staining by flow cytometry; assay type: functional; in short: as §2
# HEp-2 [8] = test: Induction of ROS generation in human Hep2 cells at 36 uM after 3 hrs relative to control; assay type: functional, cell-based
# In short: (§3)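 Cells exposed to 36 µM for 0, 3, 6, 12 or 24 h, then loaded with DCF-DA (10 mM as printed) for 15 min at 37 °C. Harvested, resuspended in PBS and read by flow cytometry (ex 480 nm, em 525 nm). Result given as % DCF-positive cells. n = 3.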
# HEp-2 [9] = test: Induction of ROS generation in human Hep2 cells assessed as ratio of DCF-positive cells at 36 uM after 3 hrs relative to control; assay type: functional; in short: as §3
# HEp-2 [10] = test: Induction of ROS generation in human Hep2 cells assessed as ratio of DCF-positive cells at 36 uM after 6 hrs relative to control; assay type: functional; in short: as §3
# HEp-2 [11] = test: Induction of ROS generation in human Hep2 cells assessed as ratio of DCF-positive cells at 36 uM after 12 hrs relative to control; assay type: functional; in short: as §3
# HEp-2 [12] = test: Induction of ROS generation in human Hep2 cells assessed as ratio of DCF-positive cells at 36 uM after 24 hrs relative to control; assay type: functional; in short: as §3
# HEp-2 [13] = test: Induction of ROS generation in human Hep2 cells assessed as ROS level at 36 uM after 24 hrs in presence of N-acetyl-cysteine ROS scavenger; assay type: functional
# In short: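 ROS read as % DCF-positive cells after 24 h co-incubation of 36 µM with 2.5 mM N-acetylcysteine. DCF-DA loading 15 min at 37 °C; flow cytometry at ex 480 / em 525 nm. n = 3.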
# HEp-2 [14] = test: Induction of apoptosis in human Hep2 cells assessed as accumulation in subG1 phase using PI staining at 36 uM after 24 hrs by flow cytometeric analysis in presence of N-acetyl-cysteine ROS scavenger; assay type: functional
# In short: (§4)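 HEp-2 cells were pretreated 1 h with 2.5 mM N-acetylcysteine, then co-incubated with 36 µM for 24 h. They were then fixed in 70% ethanol (≥12 h, 4 °C) and stained on ice in the dark for 30 min with 50 µg/mL PI and 1 mg/mL RNase A. G2/M and subG1 fractions were read by flow cytometry, ≥10 000 cells counted. n = 3.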
# HEp-2 [15] = test: Induction of apoptosis in human Hep2 cells assessed as accumulation in G2/M phase using PI staining at 36 uM after 24 hrs by flow cytometeric analysis in presence of N-acetyl-cysteine ROS scavenger; assay type: functional; in short: as §4
# HEp-2 [16] = test: Induction of apoptosis in human Hep2 cells assessed as apoptotic bodies using acridine orange staining at 36 uM after 24 hrs by microscopic analysis; assay type: functional, cell-based
# HEp-2 [17] = test: Induction of apoptosis in human Hep2 cells assessed as fragmented DNA using acridine orange staining at 36 uM after 24 hrs by microscopic analysis; assay type: functional, cell-based
# HEp-2 [18] = test: Induction of apoptosis in human Hep2 cells assessed as apoptotic bodies using acridine orange staining at 36 uM after 24 hrs by microscopic analysis in presence of N-acetyl-cysteine ROS scavenger; assay type: functional, cell-based
# HEp-2 [19] = test: Induction of apoptosis in human Hep2 cells assessed as fragmented DNA using acridine orange staining at 36 uM after 24 hrs by microscopic analysis in presence of N-acetyl-cysteine ROS scavenger; assay type: functional, cell-based
# HEp-2 [20] = test: Induction of apoptosis in human Hep2 cells assessed as decrease in mitochondrial membrane potential using rhodamine 123 staining at 36 uM after 24 hrs by FACScan flow cytometry; assay type: functional; parameters: scale not given: the % may be the effect or the level left
# In short: (§5)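 Membrane potential: HEp-2 exposed to 36 µM for 0–24 h, alone or with 2.5 mM N-acetylcysteine for 24 h. Cells collected into PBS with 1 µg/mL rhodamine-123, held 15 min at 37 °C, then read by flow cytometry for % rhodamine-123-bright cells. n = 3.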
# HEp-2 [21] = test: Induction of apoptosis in human Hep2 cells assessed as decrease in mitochondrial membrane potential using rhodamine 123 staining at 36 uM after 24 hrs by FACScan flow cytometry in presence of N-acetyl-cysteine ROS scavenger; assay type: functional; parameters: scale not given: the % may be the effect or the level left; in short: as §5
# HEp-2 [22] = test: Induction of apoptosis in human Hep2 cells assessed as increase in pro-apoptotic Bax protein at 36 uM after 6 hrs by Western blot analysis; assay type: functional, cell-based
# In short: (§6)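 Treatment: 36 µM for 0, 6, 12 or 24 h, alone or with 2.5 mM N-acetylcysteine or 500 U/mL catalase. Lysis 60 min at 4 °C in Hepes pH 7.4/1% Triton X-100 with phosphatase and protease inhibitors, spin 13000g. Lysates run on 12% SDS-PAGE, blotted to nitrocellulose, probed with polyclonal antibodies, HRP/DAB detection. Representative of ≥3 experiments.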
# HEp-2 [23] = test: Induction of apoptosis in human Hep2 cells assessed as increase in cytochrome c at 36 uM after 12 hrs by Western blot analysis; assay type: functional, cell-based; in short: as §6
# HEp-2 [24] = test: Induction of apoptosis in human Hep2 cells assessed as decrease in Bcl-2 at 36 uM after 12 hrs by Western blot analysis; assay type: functional, cell-based; settings: in the assay text read “after 24 hrs” for “after 12 hrs”; in short: as §6
# HEp-2 [25] = test: Induction of apoptosis in human Hep2 cells assessed as increase in AIF level at 36 uM after 6 hrs by Western blot analysis; assay type: functional, cell-based; in short: as §6
smiles,measurement,setting,value
C=C1C(=O)[C@]23[C@H](O)[C@H]1CC[C@H]2[C@@]12CO[C@]3(O)[C@@H](O)[C@@H]1C(C)(C)CC[C@@H]2O [ORIDONIN],IC50,HEp-2 [1],37.1 µM
same,Activity,HEp-2 [2],50%
same,Activity,HEp-2 [3],26.57%
same,Activity,HEp-2 [4],Active
same,Activity,HEp-2 [5],32.84%
same,Activity,HEp-2 [6],40.57%
same,Activity,HEp-2 [7],25.84%
same,Activity,HEp-2 [8],Active
same,Activity,HEp-2 [9],16.65%
same,Activity,HEp-2 [10],17.25%
same,Activity,HEp-2 [11],24.21%
same,Activity,HEp-2 [12],24.86%
same,Activity,HEp-2 [13],4.41%
same,Activity,HEp-2 [14],3.39%
same,Activity,HEp-2 [15],14%
same,Activity,HEp-2 [16],Active
same,Activity,HEp-2 [17],Active
same,Activity,HEp-2 [18],inactive
same,Activity,HEp-2 [19],inactive
same,Activity,HEp-2 [20],58.6%
same,Activity,HEp-2 [21],89.31%
same,Activity,HEp-2 [22],Active
same,Activity,HEp-2 [23],Active
same,Activity,HEp-2 [24],Active
same,Activity,HEp-2 [25],Active
